Assay results taken from ChEMBL document CHEMBL1149264, “Discovery of novel phenolic antioxidants as inhibitors of vascular cell adhesion molecule-1 expression for use in chronic inflammatory diseases” (J Med Chem, 2004).

Experiments:
[1] = Inhibition of TNF-alpha-stimulated VCAM1 expression in endothelial cells; type: functional, cell-based; settings: Homo sapiens, Endothelial cell
[2] = Inhibition of LPS-induced TNFalpha secretion in human PBMN cells by ELISA; type: functional, cell-based
In short: (§1)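 Fresh cryopreserved human PBMCs at 1 million cells/mL in lymphocyte growth media-3 were pretreated with compound for 1 h, then stimulated with LPS 1 μg/mL for a further 2 h with compound present. Secreted TNF-α, IL-6 and IL-1β in conditioned media measured by human ELISA, in duplicate (mean ± SD). Experiments repeated at least three times.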

Mus musculus [3] = experiment: Inhibition of mBSA-induced paw-swelling in DTH BALB/c mouse model at 25 mg/kg, sc; type: functional; settings: route subcutaneous
In short: (§2)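 Male BALB/c mice (20-25 g) sensitized on day 0 with intradermal abdominal mBSA (5 mg/mL)/Freund's complete adjuvant 1:1 emulsion. On day 7 challenged with mBSA in the right hind footpad, saline in the left. Compound given s.c. 24 h and 2 h before challenge; cyclosporin A 20 mg/kg as reference. Feet weighed 24 h post-challenge; swelling inhibition relative to vehicle group (100%). ANOVA with Fisher's PLSD.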

Syrian golden hamster [4] = experiment: Effect on HDL level in hypercholesterolemic golden Syrian hamster; type: functional, Mesocricetus auratus; parameters: unit not given here
In short: (§3)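 Male golden Syrian hamsters (110-120 g), housed singly, given compound mixed into powdered chow at 150 mg/kg/d for two weeks. After an overnight fast and ketamine/xylazine i.p. anesthesia, blood was taken by cardiac puncture or abdominal aorta. Plasma was fractionated by FPLC and lipoprotein cholesterol measured enzymatically. Dunnett's test against controls.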

[5] = Inhibition of LPS-induced IL6 secretion in human PBMN cells by ELISA; type: functional, cell-based; in short: as §1
Syrian golden hamster [6] = experiment: Effect on LDL level in hypercholesterolemic golden Syrian hamster; type: functional, Mesocricetus auratus; parameters: unit not given here; in short: as §3
Mus musculus [7] = experiment: Inhibition of mBSA-induced paw-swelling in DTH BALB/c mouse model at 50 mg/kg, sc; type: functional; settings: route subcutaneous; in short: as §2
[8] = Inhibition of LPS-induced IL1-beta secretion in human PBMN cells by ELISA; type: functional, cell-based; in short: as §1
[9] = molecular target: T1, Polyunsaturated fatty acid lipoxygenase ALOX15 (Homo sapiens, UniProt P16050); experiment: Inhibition of 15-lipoxygenase by LMB assay
T1 sequence (P16050 whole entry): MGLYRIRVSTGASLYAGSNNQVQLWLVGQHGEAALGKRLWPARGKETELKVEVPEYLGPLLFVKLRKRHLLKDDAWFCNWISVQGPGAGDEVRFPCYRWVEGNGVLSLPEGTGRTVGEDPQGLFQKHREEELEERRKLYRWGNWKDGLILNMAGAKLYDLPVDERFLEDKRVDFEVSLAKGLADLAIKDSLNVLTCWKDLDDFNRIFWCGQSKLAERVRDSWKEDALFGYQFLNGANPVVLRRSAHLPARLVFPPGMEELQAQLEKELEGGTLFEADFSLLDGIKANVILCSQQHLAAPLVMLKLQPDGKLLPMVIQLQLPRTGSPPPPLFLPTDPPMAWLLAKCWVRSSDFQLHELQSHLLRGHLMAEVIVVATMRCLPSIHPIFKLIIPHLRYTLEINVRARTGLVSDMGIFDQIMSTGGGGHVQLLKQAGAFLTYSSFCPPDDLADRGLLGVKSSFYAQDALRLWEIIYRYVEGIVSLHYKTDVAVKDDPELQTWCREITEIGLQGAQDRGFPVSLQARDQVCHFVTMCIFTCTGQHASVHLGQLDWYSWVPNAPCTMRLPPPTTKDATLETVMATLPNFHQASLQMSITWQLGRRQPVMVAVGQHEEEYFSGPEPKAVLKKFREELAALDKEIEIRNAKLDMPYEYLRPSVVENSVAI

## CC(C)(Sc1cc(C(C)(C)C)c(O)c(C(C)(C)C)c1)Sc1ccc(C(C)(C)C)c(OCC(=O)NC(CO)CO)c1C(C)(C)C
[1]
  IC50: 6 µM

## CC(C)(Sc1cc(C(C)(C)C)c(O)c(C(C)(C)C)c1)Sc1ccc(C(C)(C)C)c(OC[C@@H](O)[C@@H](O)[C@H](O)[C@@H](O)CO)c1C(C)(C)C
[2]
  IC50: 1.8 µM
Mus musculus [3]
  inhibition in vivo at 25 mg/kg: 29%
[1]
  IC50: 15 µM
Syrian golden hamster [4]
  Activity: 94
[5]
  IC50: 1000 nM
Syrian golden hamster [6]
  Activity: 30
Mus musculus [7]
  inhibition in vivo at 50 mg/kg: 58%
[8]
  IC50: 2.2 µM
[9]
  IC50: 12 µM

## CC(=O)OC(CO)COc1c(C(C)(C)C)ccc(SC(C)(C)Sc2cc(C(C)(C)C)c(O)c(C(C)(C)C)c2)c1C(C)(C)C (configuration not stated)
[1]
  IC50: 33 µM

## CC(C)(Sc1cc(C(C)(C)C)c(O)c(C(C)(C)C)c1)Sc1ccc(C(C)(C)C)c(OC[C@@H](O)[C@H](O)CO)c1C(C)(C)C
[2]
  IC50: 3.3 µM
Mus musculus [3]
  inhibition in vivo at 25 mg/kg: 29%
[1]
  IC50: 1 µM
[5]
  IC50: 1200 nM
Mus musculus [7]
  inhibition in vivo at 50 mg/kg: 58%
[8]
  IC50: 8 µM

## C=CC(=O)OCCCCOc1c(C(C)(C)C)ccc(SC(C)(C)Sc2cc(C(C)(C)C)c(O)c(C(C)(C)C)c2)c1C(C)(C)C
[1]
  IC50: 75 µM

## CC(C)(Sc1cc(C(C)(C)C)c(O)c(C(C)(C)C)c1)Sc1ccc(C(C)(C)C)c(OCC(CO)CO)c1C(C)(C)C
[1]
  IC50: 13 µM

## CC(C)(Sc1cc(C(C)(C)C)c(O)c(C(C)(C)C)c1)Sc1ccc(C(C)(C)C)c(OCC(=O)N[C@@H](CCC(=O)O)C(=O)O)c1C(C)(C)C
[1]
  IC50: 75 µM

## CC(C)(Sc1cc(C(C)(C)C)c(O)c(C(C)(C)C)c1)Sc1ccc(C(C)(C)C)c(O/C=C/C(=O)O)c1C(C)(C)C
[1]
  IC50: 30 µM

## CC(C)(Sc1cc(C(C)(C)C)c(O)c(C(C)(C)C)c1)Sc1cc(C(C)(C)C)c(O)c(C(C)(C)C)c1 [PROBUCOL]
[2]
  IC50: > 40 µM
[5]
  IC50: > 40000 nM
[8]
  IC50: > 40 µM

## CC(C)(Sc1cc(C(C)(C)C)c(O)c(C(C)(C)C)c1)Sc1ccc(C(C)(C)C)c(OC[C@@H](O)[C@@H](O)[C@@H](O)C(=O)O)c1C(C)(C)C
[1]
  IC50: 35 µM
Syrian golden hamster [4]
  Activity: 173
Syrian golden hamster [6]
  Activity: 175

## CC(C)(Sc1cc(C(C)(C)C)c(O)c(C(C)(C)C)c1)Sc1ccc(C(C)(C)C)c(OCC(=O)NCCC(=O)O)c1C(C)(C)C
[1]
  IC50: 6 µM

## CC(C)(Sc1cc(C(C)(C)C)c(O)c(C(C)(C)C)c1)Sc1ccc(C(C)(C)C)c(OC[C@@H](O)[C@@H](O)[C@@H](O)CO)c1C(C)(C)C
[1]
  IC50: 13 µM
Syrian golden hamster [4]
  Activity: 119
Syrian golden hamster [6]
  Activity: 338

## CC(C)(Sc1cc(C(C)(C)C)c(O)c(C(C)(C)C)c1)Sc1cc(C(C)(C)C)c(OC(=O)CCC(=O)O)c(C(C)(C)C)c1 [SUCCINOBUCOL]
[1]
  IC50: 6 µM

## CC(C)(Sc1cc(C(C)(C)C)c(O)c(C(C)(C)C)c1)Sc1ccc(C(C)(C)C)c(OCCC(=O)O)c1C(C)(C)C
[1]
  IC50: 7 µM

## CC(C)(Sc1cc(C(C)(C)C)c(O)c(C(C)(C)C)c1)Sc1ccc(C(C)(C)C)c(OC/C(N)=N/O)c1C(C)(C)C
[1]
  IC50: 26 µM

## CC(C)(Sc1cc(C(C)(C)C)c(O)c(C(C)(C)C)c1)Sc1ccc(C(C)(C)C)c(OCC(O)CNCC(=O)O)c1C(C)(C)C (configuration not stated)
[1]
  IC50: 16 µM
Syrian golden hamster [4]
  Activity: 146
Syrian golden hamster [6]
  Activity: 190
